# According to ChEMBL document CHEMBL2010801, “Semisynthesis and antimicrobial activity of novel guttiferone-A derivatives” (Bioorg Med Chem, 2012):
# The source made the active and inactive calls. No cut-off for these calls is given here.
# What was measured:
# Candida albicans = experiment: Antifungal activity against Candida albicans ATCC 09548 after 24 hrs by broth microdilution method; assay type: functional
# Method in brief: (§1)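 Broth microdilution in microplates with a serial dilution series of compounds. Amphotericin B served as the fungicidal control and fluconazole as the fungistatic control. Yeast plates were incubated at 37 °C for 24 h.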
# Pichia kudriavzevii = experiment: Antifungal activity against Candida krusei ATCC 6258 after 24 hrs by broth microdilution method; assay type: functional; method in brief: as §1
# Candida parapsilosis = experiment: Antifungal activity against Candida parapsilosis ATCC 69548 after 24 hrs by broth microdilution method; assay type: functional; method in brief: as §1
# Nakaseomyces glabratus = experiment: Antifungal activity against Candida glabrata ATCC 90030 after 24 hrs by broth microdilution method; assay type: functional; method in brief: as §1
# Candida tropicalis = experiment: Antifungal activity against Candida tropicalis ATCC 750 after 24 hrs by broth microdilution method; assay type: functional; method in brief: as §1
# Cryptococcus neoformans = experiment: Antifungal activity against Cryptococcus neoformans ATCC 90012 after 24 hrs by broth microdilution method; assay type: functional; conditions: for MIC: read-out: MIC100; method in brief: as §1
# Staphylococcus aureus [1] = experiment: Antimicrobial activity against Staphylococcus aureus ATCC 6538 after 24 hrs by broth microdilution method; assay type: functional; conditions: for MIC50: read-out: MIC50
# Method in brief: (§2)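 Microplate broth microdilution with a serial dilution series of compounds, using chloramphenicol as the antibacterial control. Bacterial plates were incubated at 35 °C for 24 h.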
# [2] = test system: Staphylococcus epidermidis; experiment: Antimicrobial activity against Staphylococcus epidermidis ATCC 12228 after 24 hrs by broth microdilution method; assay type: functional; method in brief: as §2
# Bacillus cereus = experiment: Antimicrobial activity against Bacillus cereus ATCC 11778 after 24 hrs by broth microdilution method; assay type: functional; method in brief: as §2
# Pseudomonas aeruginosa = experiment: Antimicrobial activity against Pseudomonas aeruginosa ATCC 9027 after 24 hrs by broth microdilution method; assay type: functional; method in brief: as §2
# Salmonella typhimurium = experiment: Antimicrobial activity against Salmonella typhimurium ATCC 14028 after 24 hrs by broth microdilution method; assay type: functional; method in brief: as §2
# Escherichia coli = experiment: Antimicrobial activity against Escherichia coli ATCC 25922 after 24 hrs by broth microdilution method; assay type: functional; conditions: for MIC50: ATCC 25922, 24 h; method in brief: as §2
# Proteus mirabilis = experiment: Antimicrobial activity against Proteus mirabilis ATCC 25933 after 24 hrs by broth microdilution method; assay type: functional; method in brief: as §2
# Trichophyton tonsurans = experiment: Antifungal activity against Trichophyton tonsurans after 48 hrs by broth microdilution method; assay type: functional; conditions: for MIC: read-out: MIC100
# Method in brief: (§3)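 Broth microdilution against filamentous fungi with serially diluted compounds. Amphotericin B (fungicidal) and fluconazole (fungistatic) were run as controls. Plates were incubated at 30 °C for 48 h.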
# Nannizzia gypsea = experiment: Antifungal activity against Microsporum gypseum after 48 hrs by broth microdilution method; assay type: functional; method in brief: as §3
# [3] = Cytotoxicity against human PBMC after 48 hrs by MTT assay; assay type: cell-based; conditions: PBMC (peripheral blood mononuclear cells)
# Method in brief: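 Normal human PBMC from healthy volunteers were isolated by Ficoll-Hypaque density gradient and seeded at 2.4 × 10⁶ cells/mL. Compounds were added at 100 to 0.06 and cells held 48 h at 37 °C, 5% CO₂. MTT was then added for 4 h, formazan dissolved in DMSO and A560 read. Untreated cells were taken as 100% viability. CC50 was obtained by linear regression.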
# Staphylococcus aureus [4] = experiment: Ratio of MIC100 for chloramphenicol to MIC100 of compound for Staphylococcus aureus ATCC 6538 after 24 hrs by broth microdilution method; assay type: functional
# [5] = ATCC 90012, 24 h, read-out: MIC50
# [6] = Salmonella enterica subsp. enterica serovar Typhimurium
Compound,MIC100 (Candida albicans),MIC100 (Pichia kudriavzevii),MIC100 (Candida parapsilosis),MIC100 (Nakaseomyces glabratus),MIC50 (Cryptococcus neoformans; [5]) [µM],"MIC50 (Staphylococcus aureus [1]; ATCC 6538, 24 h) [µM]",MIC50 [2],MIC100 [2],MIC100 (Pseudomonas aeruginosa),MIC100 (Salmonella typhimurium; [6]),MIC100 (Escherichia coli),MIC50 (Escherichia coli) [µM],MIC50 (Proteus mirabilis),MIC100 (Proteus mirabilis),MIC50 (Candida albicans),MIC50 (Candida parapsilosis),MIC50 (Candida tropicalis),MIC100 (Candida tropicalis),"MIC (Cryptococcus neoformans; ATCC 90012, 24 h) [µM]",MIC50 (Nannizzia gypsea),also measured
OC(Cn1cncn1)(Cn1cncn1)c1ccc(F)cc1F [FLUCONAZOLE],inactive,inactive,inactive,inactive,6530,,,,,,,,,,,,,,,,"MIC50 (Candida tropicalis; ATCC 750, 24 h): 3260 µM"
CC(=O)Oc1ccc(C(=O)C2=C(O)[C@]3(CC=C(C)C)C[C@H](CC=C(C)C)[C@@](C)(CCC=C(C)C)[C@](CC=C(C)C)(C2=O)C3=O)cc1OC(C)=O,inactive,inactive,inactive,inactive,56,56,inactive,inactive,inactive,inactive,inactive,1820,inactive,inactive,inactive,inactive,inactive,inactive,3.64,inactive,"MIC (Staphylococcus aureus [1]; ATCC 6538, 24 h, read-out: MIC100): 3.64 µM; MIC50 (Bacillus cereus): inactive; MIC (Bacillus cereus; ATCC 11778, 24 h, read-out: MIC100): 0.227 µM; MIC50 (Pseudomonas aeruginosa): inactive; MIC50 (Salmonella typhimurium; [6]): inactive; MIC50 (Pichia kudriavzevii; ATCC 6258, 24 h, read-out: MIC50): 3640 µM; MIC (Trichophyton tonsurans): 3640 µM; CC50 at 48 h [3]: 114 µM; Ratio (Staphylococcus aureus [4]): 3.31"
CC(C)=CCC[C@]1(C)[C@@H](CC=C(C)C)C[C@@]2(CC=C(C)C)C(=O)C(C(=O)c3ccc(OC(=O)c4ccccc4)c(OC(=O)c4ccccc4)c3)=C(O)[C@]1(CC=C(C)C)C2=O,inactive,inactive,inactive,inactive,,1540,inactive,inactive,inactive,inactive,inactive,48,inactive,inactive,inactive,inactive,inactive,inactive,,inactive,"MIC100 (Staphylococcus aureus [1]): inactive; MIC100 (Bacillus cereus): inactive; MIC50 (Salmonella typhimurium; Salmonella enterica, ATCC 14028, 24 h): 49.3 µM; MIC50 (Pichia kudriavzevii): inactive; MIC50 (Nakaseomyces glabratus): inactive; MIC100 (Cryptococcus neoformans): inactive; MIC50 (Cryptococcus neoformans; ATCC 90012, 24 h): 49.3 µM; MIC50 (Trichophyton tonsurans): inactive; MIC100 (Trichophyton tonsurans): inactive; MIC100 (Nannizzia gypsea): inactive; CC50 at 48 h [3]: > 123 µM"
C[C@@H]1[C@H](O)[C@@H](C)/C=C/C=C/C=C/C=C/C=C/C=C/C=C/[C@H](O[C@@H]2O[C@H](C)[C@@H](O)[C@H](N)[C@@H]2O)C[C@@H]2O[C@](O)(C[C@@H](O)C[C@@H](O)[C@H](O)CC[C@@H](O)C[C@@H](O)CC(=O)O[C@H]1C)C[C@H](O)[C@H]2C(=O)O [AMPHOTERICIN B],,,,,,,,,,,,,,,,inactive,inactive,,1.08,inactive,"MIC (Candida albicans; ATCC 09548, 24 h, read-out: MIC100): 0.54 µM; MIC50 (Pichia kudriavzevii): inactive; MIC (Pichia kudriavzevii; ATCC 6258, 24 h, read-out: MIC100): 1.08 µM; MIC (Candida parapsilosis; Lodderomyces parapsilosis, ATCC 69548, 24 h, read-out: MIC100): 0.54 µM; MIC50 (Nakaseomyces glabratus): inactive; MIC (Nakaseomyces glabratus; ATCC 90030, 24 h, read-out: MIC100): 0.54 µM; MIC (Candida tropicalis; ATCC 750, 24 h, read-out: MIC100): 1.08 µM; MIC50 (Cryptococcus neoformans): inactive; MIC50 (Trichophyton tonsurans): inactive; MIC (Trichophyton tonsurans): 540 µM"
